According to ChEMBL document CHEMBL2346664, “Synthesis, characterization and in vitro anticancer evaluation of novel 1,2,4-triazolin-3-one derivatives” (2013):

Assays:
Assay type in all cases: functional
HOP-62 [1] = test: Growth inhibition of human HOP62 cells assessed as cell growth at 10 '-4 M after 48 hrs by sulforhodamine B assay; conditions: HOP-62, 48 h, read-out: Activity
UACC-257 = test: Growth inhibition of human UACC257 cells assessed as cell growth at 10 '-4 M after 48 hrs by sulforhodamine B assay; conditions: UACC-257, 48 h, read-out: Activity
HOP-62 [2] = test: Growth inhibition of human HOP62 cells assessed as growth inhibition at 10 uM after 48 hrs by sulforhodamine B assay; conditions: HOP-62, 48 h, read-out: GI
[3] = Growth inhibition of human NCI-ADR-RES cells assessed as cell growth at 10 '-4 M after 48 hrs by sulforhodamine B assay; conditions: read-out: Activity
TK-10 = test: Growth inhibition of human TK10 cells assessed as cell growth at 10 '-5 M after 48 hrs by sulforhodamine B assay; conditions: TK-10, 48 h, read-out: Activity
SN12C = test: Growth inhibition of human SN12C cells assessed as cell growth at 10 '-7 M after 48 hrs by sulforhodamine B assay; conditions: read-out: Activity
[4] = Growth inhibition of human HCC2998 cells assessed as cell growth at 10 '-6 M after 48 hrs by sulforhodamine B assay; conditions: HCC 2998, 48 h, read-out: Activity
SNB-19 [5] = test: Growth inhibition of human SNB19 cells after 48 hrs by sulforhodamine B assay; conditions: SNB-19, 48 h
PC-3 = test: Growth inhibition of human PC3 cells assessed as cell growth at 10 '-4 M after 48 hrs by sulforhodamine B assay; conditions: PC-3, 48 h, read-out: Activity
T47D = test: Growth inhibition of human T47D cells assessed as growth inhibition at 10 uM after 48 hrs by sulforhodamine B assay; conditions: read-out: GI
OVCAR-5 = test: Growth inhibition of human OVCAR5 cells assessed as cell growth at 10 '-5 M after 48 hrs by sulforhodamine B assay; conditions: OVCAR-5, 48 h, read-out: Activity
[6] = Growth inhibition of human NCI-ADR-RES cells assessed as cell growth at 10 '-5 M after 48 hrs by sulforhodamine B assay; conditions: read-out: Activity
COLO 205 = test: Growth inhibition of human COLO205 cells assessed as growth inhibition at 10 uM after 48 hrs by sulforhodamine B assay; conditions: COLO 205, 48 h, read-out: GI
SNB-19 [7] = test: Growth inhibition of human SNB19 cells assessed as growth inhibition at 10 uM after 48 hrs by sulforhodamine B assay; conditions: SNB-19, 48 h, read-out: GI
SK-MEL-28 [8] = test: Growth inhibition of human SK-MEL-28 cells assessed as cell growth at 10 '-5 M after 48 hrs by sulforhodamine B assay; conditions: SK-MEL-28, 48 h, read-out: Activity
UO-31 [9] = test: Growth inhibition of human UO31 cells assessed as cell growth at 10 '-7 M after 48 hrs by sulforhodamine B assay; conditions: UO-31, 48 h, read-out: Activity
SNB-19 [10] = test: Growth inhibition of human SNB19 cells assessed as cell growth at 10 '-8 M after 48 hrs by sulforhodamine B assay; conditions: SNB-19, 48 h, read-out: Activity
MDA-MB-435 = test: Growth inhibition of human MDA-MB-435 cells assessed as cell growth at 10 '-7 M after 48 hrs by sulforhodamine B assay; conditions: MDA-MB-435, 48 h, read-out: Activity
HL-60(TB) = test: Growth inhibition of human HL-60(TB) cells assessed as cell growth at 10 '-7 M after 48 hrs by sulforhodamine B assay; conditions: HL-60, 48 h, read-out: Activity
Summary of the method: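 Five-dose NCI protocol with final concentrations of 0.01–100 µM and drug diluted from a DMSO stock (400× the top concentration) in medium with gentamicin. Cells were pre-incubated 24 h, then exposed 48 h at 37 °C. Suspension cells were fixed with 16% final TCA, SRB-stained and read at 515 nm. Percentage growth at each level was [(Ti−Tz)/(C−Tz)]×100, or [(Ti−Tz)/Tz]×100 when Ti < Tz.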

SK-MEL-28 [11] = test: Growth inhibition of human SK-MEL-28 cells assessed as growth inhibition at 10 uM after 48 hrs by sulforhodamine B assay; conditions: SK-MEL-28, 48 h, read-out: GI
SF-295 = test: Growth inhibition of human SF295 cells after 48 hrs by sulforhodamine B assay; conditions: SF-295, 48 h
MDA-MB-468 = test: Growth inhibition of human MDA-MB-468 cells assessed as cell growth at 10 '-7 M after 48 hrs by sulforhodamine B assay; conditions: MDA-MB-468, 48 h, read-out: Activity
MCF7 = test: Growth inhibition of human MCF7 cells after 48 hrs by sulforhodamine B assay; conditions: MCF7, 48 h
Summary of the method: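 NCI 60-cell-line five-dose screen. Cells were plated at 5,000–40,000/well by doubling time and grown 24 h at 37 °C, 5% CO2. Time-zero plates were TCA-fixed. Drug from DMSO stock was tested at 0.01, 0.1, 1, 10 and 100 µM final for 48 h continuous exposure. Read-out was SRB at 515 nm. GI50 is the concentration giving 50% reduction in net protein increase versus untreated control.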

[12] = Growth inhibition of human HCC2998 cells assessed as cell growth at 10 '-4 M after 48 hrs by sulforhodamine B assay; conditions: HCC 2998, 48 h, read-out: Activity
NCI-H522 = test: Growth inhibition of human NCI-H522 cells after 48 hrs by sulforhodamine B assay; conditions: NCI-H522, 48 h
SF-539 = test: Growth inhibition of human SF539 cells assessed as cell growth at 10 '-5 M after 48 hrs by sulforhodamine B assay; conditions: SF-539, 48 h, read-out: Activity
Malme-3M = test: Growth inhibition of human MALME-3M cells assessed as cell growth at 10 '-6 M after 48 hrs by sulforhodamine B assay; conditions: read-out: Activity
UO-31 [13] = test: Growth inhibition of human UO31 cells assessed as growth inhibition at 10 uM after 48 hrs by sulforhodamine B assay; conditions: UO-31, 48 h, read-out: GI
SF-268 = test: Growth inhibition of human SF268 cells assessed as cell growth at 10 '-6 M after 48 hrs by sulforhodamine B assay; conditions: SF-268, 48 h, read-out: Activity
HCT-116 = test: Growth inhibition of human HCT116 cells assessed as growth inhibition at 10 uM after 48 hrs by sulforhodamine B assay; conditions: HCT-116, 48 h, read-out: GI
MOLT-4 = test: Growth inhibition of human MOLT4 cells assessed as cell growth at 10 '-8 M after 48 hrs by sulforhodamine B assay; conditions: MOLT-4, 48 h, read-out: Activity
[14] = read-out: LD50 (the source's name)

Cc1cc(=O)oc2cc(OCCn3c(C)nn(-c4ccc(Cl)cc4)c3=O)ccc12
growth at 100 µM (HOP-62 [1]): -8%
growth at 100 µM (UACC-257): 53%
inhibition of growth at 10 µM (HOP-62 [2]): 72.7%
growth at 100 µM [3]: 2%
growth at 10 µM (TK-10): 58%
growth at 0.1 µM (SN12C): 90%
growth at 1 µM [4]: 76%
GI50 (SNB-19 [5]): 5370 nM
TGI (SNB-19 [5]): > 1000 nM
CC50 (SNB-19 [5]; [14]): > 1000 nM
growth at 100 µM (PC-3): 34%
inhibition of growth at 10 µM (T47D): 52.6%
growth at 10 µM (OVCAR-5): 53%
growth at 10 µM [6]: 10%
inhibition of growth at 10 µM (COLO 205): 89.4%
inhibition of growth at 10 µM (SNB-19 [7]): 45.5%
growth at 10 µM (SK-MEL-28 [8]): 33%
growth at 0.1 µM (UO-31 [9]): 83%
growth at 0.01 µM (SNB-19 [10]): 92%
growth at 0.1 µM (MDA-MB-435): 94%
growth at 0.1 µM (HL-60(TB)): 104%
inhibition of growth at 10 µM (SK-MEL-28 [11]): 59.2%
GI50 (SF-295): 4730 nM
TGI (SF-295): > 1000 nM
CC50 (SF-295; [14]): > 1000 nM
growth at 0.1 µM (MDA-MB-468): 90%
GI50 (MCF7): 2700 nM
TGI (MCF7): > 1000 nM
CC50 (MCF7; [14]): > 1000 nM
growth at 100 µM [12]: 17%
GI50 (NCI-H522): 3850 nM
TGI (NCI-H522): 3820 nM
CC50 (NCI-H522; [14]): > 1000 nM
growth at 10 µM (SF-539): 25%
growth at 1 µM (Malme-3M): 82%
inhibition of growth at 10 µM (UO-31 [13]): 57.2%
growth at 1 µM (SF-268): 87%
inhibition of growth at 10 µM (HCT-116): 84.9%
growth at 0.01 µM (MOLT-4): 104%
